Data taken from ChEMBL document CHEMBL1208776, “Design, synthesis and evaluation of a novel double pro-drug: INX-08189. A new clinical candidate for hepatitis C virus” (Bioorg Med Chem Lett, 2010).
pEC50: −log10 of the molar value.

How the values were obtained:
Hepatitis C virus = experiment: Antiviral activity against HCV genotype 1b in Huh7 cells assessed as inhibition of viral replication by cell-based replicon assay; format: functional, organism-based, Hepacivirus hominis; settings: Huh-7
[1] = Cytotoxicity against human HuH7 cells; format: cell-based, Huh-7
[2] = (§1) Permeability across human Caco-2 cells from apical to basolateral side in human Caco2 cell membrane; format: ADME, cell-based; settings: read-out: permeability
Summary of the method: (§2)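 Caco-2 monolayers were grown for 27 days (resistance 600 ohms/cm²). Apical-to-basal transport was measured as % transported in 80 min, with permeability expressed in cm/s.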

Hepatocyte = experiment: Cmax in primary human hepatocytes after 2uM treatment; format: ADME, cell-based
Summary of the method: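 Primary human hepatocytes were incubated with 2 µM compound. Intracellular 2′-C-methyl guanosine triphosphate was measured over 48 h and expressed as pmol/10⁶ cells. Cmax and decay half-life were estimated from the time course.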

Caco-2 = experiment: as §1; format: ADME, cell-based; summary of the method: as §2
Carboxypeptidase A = experiment: Half life in carboxypeptidase A assay
[3] = human, HuH7 cells, read-out: CC50

Compound | pEC50 (Hepatitis C virus) | EC90 (Hepatitis C virus) | CC50 ([1]; Homo sapiens, Huh-7) | Papp A→B [2] | Cmax_triphosphate (Hepatocyte) | CC50 [1, 3] | permeability (Caco-2) | half-life (Carboxypeptidase A)
COc1nc(N)nc2c1ncn2[C@@H]1O[C@H](CO)[C@@H](O)[C@@]1(C)O [BETA-2'-C-METHYL-6-O-METHYL GUANOSINE] | 5.28 | 21000 nM | > 100000 nM |  |  |  |  | 
COc1nc(N)nc2c1ncn2[C@@H]1O[C@H](COP(=O)(N[C@@H](C)C(=O)OCc2ccccc2)Oc2cccc3ccccc23)[C@@H](O)[C@@]1(C)O (stereo partly drawn) | 7.52 | 100 nM | 12000 nM | 4.02 ×10⁻⁶ cm/s |  |  |  | 
COc1nc(N)nc2c1ncn2[C@@H]1O[C@H](COP(=O)(N[C@@H](C)C(=O)OCCC(C)(C)C)Oc2cccc3ccccc23)[C@@H](O)[C@@]1(C)O (stereo partly drawn) | 7.70 | 80 nM | 14000 nM |  |  |  |  | 
COc1nc(N)nc2c1ncn2[C@@H]1O[C@H](COP(=O)(N[C@@H](C)C(=O)OC(C)C)Oc2cccc3ccccc23)[C@@H](O)[C@@]1(C)O (stereo partly drawn) | 6.27 | 1700 nM | > 100000 nM |  |  |  |  | 
COc1nc(N)nc2c1ncn2[C@@H]1O[C@H](COP(=O)(N[C@@H](C)C(=O)OCC(C)(C)C)Oc2cccc3ccccc23)[C@@H](O)[C@@]1(C)O (stereo partly drawn) [BMS-986094] | 8.00 | 40 nM |  |  | 80 pmol/10^6cells | 7000 nM | 2.7% | 
COc1nc(N)nc2c1ncn2[C@@H]1O[C@H](COP(=O)(N[C@@H](C)C(=O)OC2CCCCC2)Oc2cccc3ccccc23)[C@@H](O)[C@@]1(C)O (stereo partly drawn) | 7.52 | 90 nM | 6000 nM |  |  |  |  | 
C[C@H](NP(=O)(OC[C@H]1O[C@@H](n2cnc3c(=O)[nH]c(N)nc32)[C@](C)(O)[C@@H]1O)Oc1cccc2ccccc12)C(=O)OCC(C)(C)C (stereo partly drawn) | 7.14 | 270 nM |  |  |  | > 100000 nM | < 0.5% | 
COc1nc(N)nc2c1ncn2[C@@H]1O[C@H](COP(=O)(N[C@@H](C)C(=O)OC2CCCC2)Oc2cccc3ccccc23)[C@@H](O)[C@@]1(C)O (stereo partly drawn) | 7.52 | 80 nM | 9000 nM |  |  |  |  | 
COc1nc(N)nc2c1ncn2[C@@H]1O[C@H](COP(=O)(N[C@@H](CC(C)C)C(=O)OCC(C)(C)C)Oc2cccc3ccccc23)[C@@H](O)[C@@]1(C)O (stereo partly drawn) | 7.15 | 230 nM | 14000 nM |  |  |  |  | 
COc1nc(N)nc2c1ncn2[C@@H]1O[C@H](CO[P@](=O)(N[C@@H](C)C(=O)OCC(C)(C)C)Oc2cccc3ccccc23)[C@@H](O)[C@@]1(C)O |  |  |  |  |  |  |  | 17 min
COc1nc(N)nc2c1ncn2[C@@H]1O[C@H](COP(=O)(N[C@H](C)C(=O)OCC(C)(C)C)Oc2cccc3ccccc23)[C@@H](O)[C@@]1(C)O (stereo partly drawn) | 6.62 | 580 nM | 51000 nM |  |  |  |  | 
COc1nc(N)nc2c1ncn2[C@@H]1O[C@H](COP(=O)(N[C@H](C(=O)OCC(C)(C)C)C(C)C)Oc2cccc3ccccc23)[C@@H](O)[C@@]1(C)O (stereo partly drawn) | 6.72 | 640 nM | 33000 nM |  |  |  |  | 
COc1nc(N)nc2c1ncn2[C@@H]1O[C@H](CO[P@@](=O)(N[C@@H](C)C(=O)OCC(C)(C)C)Oc2cccc3ccccc23)[C@@H](O)[C@@]1(C)O |  |  |  |  |  |  |  | 20 min
COc1nc(N)nc2c1ncn2[C@@H]1O[C@H](COP(=O)(N[C@@H](CCSC)C(=O)OCC(C)(C)C)Oc2cccc3ccccc23)[C@@H](O)[C@@]1(C)O (stereo partly drawn) | 7.22 | 190 nM | 28000 nM |  |  |  |  | 
CC[C@H](C)[C@H](NP(=O)(OC[C@H]1O[C@@H](n2cnc3c(OC)nc(N)nc32)[C@](C)(O)[C@@H]1O)Oc1cccc2ccccc12)C(=O)OCC(C)(C)C (stereo partly drawn) | 6.07 | 2530 nM | 18000 nM |  |  |  |  | 
CCCOC(=O)[C@H](C)NP(=O)(OC[C@H]1O[C@@H](n2cnc3c(OC)nc(N)nc32)[C@](C)(O)[C@@H]1O)Oc1cccc2ccccc12 (stereo partly drawn) | 7.52 | 100 nM | 13000 nM |  |  |  |  | 
